Results on 15 compounds are retold here after ChEMBL document CHEMBL1137180, “Synthesis and structure-activity relationship of a novel sulfone series of TNF-alpha converting enzyme inhibitors” (Bioorg Med Chem Lett, 2004).

Experiment [1] deals with Caco-2. The experiment can be described thus: Permeability action in Caco-2 cells. In kind it is functional, Homo sapiens. Background: Caco-2 cells form a polarised layer with tight junctions and transporters.
In experiment [2] the target is Disintegrin and metalloproteinase domain-containing protein 17 (Sus scrofa, UniProt O77636). The experiment can be described thus: Inhibition of porcine Tumor necrosis factor- alpha converting enzyme (TACE, ADAM17).
Experiment [3] deals with Collagenase 3 (Homo sapiens, UniProt P45452). The experiment in a line: Inhibition of Matrix metalloprotease-13 (MMP-13). In outline: (§1)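 Inhibition is reported as Ki (nM) against each isolated MMP. Each value comes from a single determination, with no replicates.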
Experiment [4] deals with 72 kDa type IV collagenase (Homo sapiens, UniProt P08253). The experiment can be described thus: inhibition of Matrix metalloprotease-2 (MMP-2). In outline: as §1
In experiment [5] the target is Disintegrin and metalloproteinase domain-containing protein 17 (Homo sapiens, UniProt P78536). The experiment can be described thus: Effect on TNF-Alpha release in LPS-stimulated human whole blood assay. Type of experiment: functional, tissue-based.
Experiment [6] deals with Mus musculus. The experiment in a line: Compound was tested for anti TNF-alpha activity using LPS mouse model at 10 mg/kg p.o. Type of experiment: functional. The following applies: route oral.
Experiment [7] has as its target T1, Interstitial collagenase (Homo sapiens, UniProt P03956).
T1 sequence (P03956 whole entry): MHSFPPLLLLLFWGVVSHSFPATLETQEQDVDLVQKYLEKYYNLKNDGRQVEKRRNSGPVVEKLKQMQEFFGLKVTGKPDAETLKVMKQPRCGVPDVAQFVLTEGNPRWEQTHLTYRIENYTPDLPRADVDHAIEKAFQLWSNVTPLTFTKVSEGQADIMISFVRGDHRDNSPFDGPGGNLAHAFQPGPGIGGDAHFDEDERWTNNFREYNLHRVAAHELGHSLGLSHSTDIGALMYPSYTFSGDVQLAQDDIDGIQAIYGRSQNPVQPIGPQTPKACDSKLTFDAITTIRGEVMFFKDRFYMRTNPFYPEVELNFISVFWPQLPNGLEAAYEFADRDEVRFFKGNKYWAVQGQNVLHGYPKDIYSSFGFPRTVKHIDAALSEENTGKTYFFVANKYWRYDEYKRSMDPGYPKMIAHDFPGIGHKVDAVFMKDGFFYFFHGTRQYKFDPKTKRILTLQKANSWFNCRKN
The experiment can be described thus: Inhibition of Matrix metalloprotease-1 (MMP-1). In outline: as §1

The target of experiment [8] is Matrix metalloproteinase-9 (Homo sapiens, UniProt P14780). The experiment can be described thus: Inhibition of Matrix metalloprotease-9 (MMP-9). An outline of the steps:
as §1

The test system of experiment [9] is Mus musculus. The experiment in a line: Compound was tested for anti TNF-alpha activity using LPS mouse model at 5 mg/kg p.o. In kind it is functional. The following applies: route oral.
Experiment [10] concerns Caco-2. The experiment can be described thus: Permeability action in Caco-2 cell. In kind it is functional, Homo sapiens.

In general, IC50 refers to the point on the concentration scale where inhibition reaches its midpoint. Higher therefore signals lower potency. A word on the Ki: it is a dissociation constant, usually derived from enzyme kinetics or from competition with a known ligand. Usually inhibition in vivo stands for the drop in the measured response relative to a control, in per cent. Low readings indicate little suppression, high ones strong suppression. The ED50 is the dose that gives a 50% effect, or the effect in half of the subjects.

72 kDa type IV collagenase, sequence (P08253 whole entry, the tested form may be a part): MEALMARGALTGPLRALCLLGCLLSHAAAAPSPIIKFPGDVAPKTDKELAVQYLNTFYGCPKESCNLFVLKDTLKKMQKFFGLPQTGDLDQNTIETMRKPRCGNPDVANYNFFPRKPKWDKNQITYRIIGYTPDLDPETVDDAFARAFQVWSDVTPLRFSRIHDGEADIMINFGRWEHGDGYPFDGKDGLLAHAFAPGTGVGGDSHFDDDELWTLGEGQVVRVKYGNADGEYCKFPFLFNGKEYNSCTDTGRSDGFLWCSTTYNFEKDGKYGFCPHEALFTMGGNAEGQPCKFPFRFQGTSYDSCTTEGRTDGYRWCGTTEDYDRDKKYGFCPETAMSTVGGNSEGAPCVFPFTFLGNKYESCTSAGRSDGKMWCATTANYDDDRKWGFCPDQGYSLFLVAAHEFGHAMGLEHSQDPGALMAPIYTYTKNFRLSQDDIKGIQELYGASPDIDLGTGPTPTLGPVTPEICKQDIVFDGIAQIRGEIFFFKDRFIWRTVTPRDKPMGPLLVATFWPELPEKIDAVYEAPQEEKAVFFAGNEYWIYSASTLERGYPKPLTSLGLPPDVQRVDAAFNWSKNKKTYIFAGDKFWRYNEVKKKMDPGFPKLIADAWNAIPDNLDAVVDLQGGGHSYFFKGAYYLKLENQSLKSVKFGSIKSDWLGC
Disintegrin and metalloproteinase domain-containing protein 17 (Sus scrofa, UniProt O77636), sequence (O77636 whole entry, the tested form may be a part): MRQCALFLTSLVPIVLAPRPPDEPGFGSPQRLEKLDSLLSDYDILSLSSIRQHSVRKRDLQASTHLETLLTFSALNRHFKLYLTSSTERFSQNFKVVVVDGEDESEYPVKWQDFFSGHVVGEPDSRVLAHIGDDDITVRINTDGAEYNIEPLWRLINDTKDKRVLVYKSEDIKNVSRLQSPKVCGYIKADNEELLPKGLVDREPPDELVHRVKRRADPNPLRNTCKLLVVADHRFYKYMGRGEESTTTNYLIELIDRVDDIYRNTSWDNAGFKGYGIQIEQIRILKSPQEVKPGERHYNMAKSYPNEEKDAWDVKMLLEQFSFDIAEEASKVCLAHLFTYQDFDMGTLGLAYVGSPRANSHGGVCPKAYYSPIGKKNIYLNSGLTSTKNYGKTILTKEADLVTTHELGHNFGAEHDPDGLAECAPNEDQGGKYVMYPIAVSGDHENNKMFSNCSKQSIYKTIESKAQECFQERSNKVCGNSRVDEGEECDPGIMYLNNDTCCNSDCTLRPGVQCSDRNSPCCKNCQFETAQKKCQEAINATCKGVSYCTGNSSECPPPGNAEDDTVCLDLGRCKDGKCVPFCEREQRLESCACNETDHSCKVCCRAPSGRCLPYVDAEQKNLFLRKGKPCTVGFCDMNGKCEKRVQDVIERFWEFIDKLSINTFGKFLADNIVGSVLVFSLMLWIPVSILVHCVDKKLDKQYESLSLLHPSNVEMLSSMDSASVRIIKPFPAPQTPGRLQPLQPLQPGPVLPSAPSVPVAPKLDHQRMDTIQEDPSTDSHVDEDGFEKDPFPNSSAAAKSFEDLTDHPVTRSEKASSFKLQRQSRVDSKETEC
Matrix metalloproteinase-9, sequence (P14780 whole entry): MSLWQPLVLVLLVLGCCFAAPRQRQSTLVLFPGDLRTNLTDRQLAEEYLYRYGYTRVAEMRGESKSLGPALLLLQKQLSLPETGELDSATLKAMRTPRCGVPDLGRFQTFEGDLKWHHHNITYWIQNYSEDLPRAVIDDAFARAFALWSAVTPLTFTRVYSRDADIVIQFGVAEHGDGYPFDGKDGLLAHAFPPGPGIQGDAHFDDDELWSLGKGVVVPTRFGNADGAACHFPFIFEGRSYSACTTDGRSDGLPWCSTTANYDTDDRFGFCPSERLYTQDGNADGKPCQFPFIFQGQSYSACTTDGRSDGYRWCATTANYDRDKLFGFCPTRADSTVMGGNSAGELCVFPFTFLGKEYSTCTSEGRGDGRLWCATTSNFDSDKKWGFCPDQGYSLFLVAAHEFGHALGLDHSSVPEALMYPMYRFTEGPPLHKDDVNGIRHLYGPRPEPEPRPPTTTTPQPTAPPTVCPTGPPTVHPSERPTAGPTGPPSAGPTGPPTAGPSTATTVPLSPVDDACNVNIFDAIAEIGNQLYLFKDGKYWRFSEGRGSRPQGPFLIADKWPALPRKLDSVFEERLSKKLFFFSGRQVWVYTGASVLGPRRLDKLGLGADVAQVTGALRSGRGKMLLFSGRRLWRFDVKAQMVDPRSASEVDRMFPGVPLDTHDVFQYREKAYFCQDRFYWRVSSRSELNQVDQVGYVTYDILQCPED
Disintegrin and metalloproteinase domain-containing protein 17 (Homo sapiens, UniProt P78536), sequence (P78536 whole entry, the tested form may be a part): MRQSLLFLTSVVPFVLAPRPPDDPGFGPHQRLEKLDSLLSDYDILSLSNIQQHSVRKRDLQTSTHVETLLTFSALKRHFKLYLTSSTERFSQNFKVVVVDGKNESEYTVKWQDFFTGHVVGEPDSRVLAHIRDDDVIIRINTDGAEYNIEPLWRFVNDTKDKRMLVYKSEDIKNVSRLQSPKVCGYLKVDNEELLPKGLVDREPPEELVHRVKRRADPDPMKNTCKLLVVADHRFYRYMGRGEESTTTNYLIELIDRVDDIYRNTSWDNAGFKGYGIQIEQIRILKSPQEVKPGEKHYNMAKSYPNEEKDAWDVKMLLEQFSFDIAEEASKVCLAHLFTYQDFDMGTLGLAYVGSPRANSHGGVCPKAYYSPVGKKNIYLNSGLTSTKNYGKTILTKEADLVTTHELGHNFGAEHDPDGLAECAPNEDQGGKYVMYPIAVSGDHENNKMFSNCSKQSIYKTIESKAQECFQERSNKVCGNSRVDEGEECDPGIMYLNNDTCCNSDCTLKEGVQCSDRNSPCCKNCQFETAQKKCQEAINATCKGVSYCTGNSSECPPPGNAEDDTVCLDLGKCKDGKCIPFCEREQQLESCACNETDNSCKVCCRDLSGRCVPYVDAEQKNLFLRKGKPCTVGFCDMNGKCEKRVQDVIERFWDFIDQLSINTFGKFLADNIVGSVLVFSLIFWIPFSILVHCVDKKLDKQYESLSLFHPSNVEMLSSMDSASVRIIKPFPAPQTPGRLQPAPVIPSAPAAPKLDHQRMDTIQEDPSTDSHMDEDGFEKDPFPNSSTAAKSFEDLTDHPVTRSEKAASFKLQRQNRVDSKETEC

Consider `Cc1cc(COc2ccc(S(=O)(=O)CC3CN(C(C)C)CCC3C(=O)NO)cc2)c2ccccc2n1` (stereo not given), for which, in [1], the “Caco-2 Papp” value was 0.1 ×10⁻⁶ cm/s. Moreover, the half-maximal inhibitory concentration (IC50) in experiment [2] is 1.5 nM; in experiment [5], 230 nM. The Ki in [3] is greater than 5000 nM; in experiment [4], greater than 3300 nM; in [7], greater than 4900 nM; in experiment [8] it was greater than 2100 nM. Besides, testing at 10 mg/kg in experiment [6] gave an inhibition in vivo of 38%.

As for `CONC(=O)[C@H]1CCCN(C)[C@@H]1C(=O)Nc1ccc(OCc2cc(C)nc3ccccc23)cc1`, the “Caco-2 Papp” value in experiment [1] is 2.1 ×10⁻⁶ cm/s. The IC50 was determined as 6.2 nM in experiment [2] and 20 nM in experiment [5]. The figures for the inhibitory constant (Ki) in [4], in experiment [7] and in experiment [8] were greater than 3300 nM, greater than 4900 nM and greater than 2100 nM, respectively. Further, in [6], the ED50 was 3 mg/kg. The inhibition in vivo at 10 mg/kg in experiment [6] is greater than 50%.

Regarding `Cc1cc(COc2ccc(S(=O)(=O)CC3(CC(=O)NO)CCCN(CC(C)C)C3)cc2)c2ccccc2n1` (stereo not given), in experiment [1], the “Caco-2 Papp” value is 0.7 ×10⁻⁶ cm/s. The 50% inhibitory concentration (IC50) in [2] turned out to be 3.3 nM; in [5] it was 2500 nM. For the same compound, the inhibitory constant (Ki) in [3] is greater than 5000 nM; in experiment [4] it was greater than 3300 nM; in [7], greater than 4900 nM; in experiment [8], greater than 2100 nM. The compound also gave an inhibition in vivo at 5 mg/kg in experiment [9] of 25%.

Take `Cc1cc(COc2ccc(S(=O)(=O)CC3C(C(=O)NO)CCN3C)cc2)c2ccccc2n1` (stereo not given): the “Caco-2 Papp” value in experiment [1] came to 1 ×10⁻⁶ cm/s. For the same compound, the IC50 in experiment [2] is less than 1 nM; in [5], 180 nM. Besides, the inhibition constant Ki in [3] was 1710 nM; in experiment [4], greater than 3300 nM; in experiment [7], greater than 4900 nM; in experiment [8], greater than 2100 nM. Further, the ED50 in experiment [6] came out at 2.5 mg/kg. Further, the inhibition in vivo at 10 mg/kg in experiment [6] worked out at 50%.

Consider `CCC(C)N1CCC(C(=O)NO)C(CS(=O)(=O)c2ccc(OCc3cc(C)nc4ccccc34)cc2)C1` (stereo not given), for which the “Caco-2 Papp” value in [1] amounted to 1.8 ×10⁻⁶ cm/s. The IC50 in [2] is less than 1 nM; in experiment [5] it was 1070 nM. For the same compound, the inhibition constant Ki in experiment [3] was greater than 5000 nM; in experiment [4], greater than 3300 nM; in experiment [7] it was greater than 4900 nM; in experiment [8], greater than 2100 nM. Further, the inhibition in vivo at 10 mg/kg in [6] turned out to be 33%.

`Cc1cc(COc2ccc(S(=O)(=O)CC3(CC(=O)NO)CCCNC3)cc2)c2ccccc2n1` (stereo not given): in experiment [1], the “Caco-2 Papp” value is 0.1 ×10⁻⁶ cm/s. Moreover, the IC50 amounted to 2.8 nM in [2] and 123 nM in experiment [5]. The Ki in experiment [3] is greater than 5000 nM; in experiment [4], greater than 3300 nM; in experiment [7], greater than 4900 nM; in experiment [8] it was greater than 2100 nM. In [9], this compound gave an inhibition in vivo at 5 mg/kg of 31%.

For the compound `C=CCN1CCC(C(=O)NO)C(CS(=O)(=O)c2ccc(OCc3cc(C)nc4ccccc34)cc2)C1` (stereo not given), the “Caco-2 Papp” value in [1] came to 0.97 ×10⁻⁶ cm/s. Also, the 50% inhibitory concentration (IC50) worked out at 1.8 nM in experiment [2] and 160 nM in [5]. Besides, the Ki was 503 nM in experiment [3], greater than 3300 nM in experiment [4], greater than 4900 nM in experiment [7] and greater than 2100 nM in [8]. In experiment [6], this compound had an inhibition in vivo at 10 mg/kg of 25%.

Take `Cc1cc(COc2ccc(S(=O)(=O)CC3NCCC3C(=O)NO)cc2)c2ccccc2n1` (stereo not given): in [1], the “Caco-2 Papp” value is 0.1 ×10⁻⁶ cm/s. In addition, the results for the IC50 in experiment [2] and in experiment [5] were less than 1 nM and 83 nM, respectively. Also, the Ki in experiment [3] is 955 nM; in experiment [4], greater than 3300 nM; in experiment [7] it was greater than 4900 nM; in [8], greater than 2100 nM. The compound further showed an inhibition in vivo at 10 mg/kg in experiment [6] of 20%.

For the compound `Cc1cc(COc2ccc(S(=O)(=O)CC3(CC(=O)NO)CCCCN3)cc2)c2ccccc2n1` (stereo not given), the “Caco-2 Papp” value in experiment [1] amounted to 1.7 ×10⁻⁶ cm/s. In addition, the figures for the IC50 in [2] and in [5] were less than 1 nM and 632 nM, respectively. The Ki was 753 nM in experiment [3], greater than 3300 nM in [4], greater than 4900 nM in experiment [7] and greater than 2100 nM in experiment [8]. The same compound yielded an inhibition in vivo at 5 mg/kg in experiment [9] of 50%.

As to `Cc1cc(COc2ccc(S(=O)(=O)CC3(CC(=O)NO)CCN(CC(C)C)C3)cc2)c2ccccc2n1` (stereo not given), the “Caco-2 Papp” value in [1] is 0.8 ×10⁻⁶ cm/s. In addition, the IC50 was found to be 2.6 nM in experiment [2] and 161 nM in experiment [5]. The inhibition constant (Ki) is 603 nM in experiment [3], 2170 nM in experiment [4], greater than 4900 nM in [7] and greater than 2100 nM in experiment [8]. At 5 mg/kg the inhibition in vivo in experiment [9] was 22%.

For the compound `CCCCN1CCC(C(=O)NO)C(CS(=O)(=O)c2ccc(OCc3cc(C)nc4ccccc34)cc2)C1` (stereo not given), the “Caco-2 Papp” value in experiment [1] was determined as 1.6 ×10⁻⁶ cm/s. The IC50 in experiment [2] was less than 1 nM; in experiment [5] it was 900 nM. In addition, the Ki in experiment [3] is greater than 5000 nM; in experiment [4], greater than 3300 nM; in experiment [7], greater than 4900 nM; in [8], greater than 2100 nM. In experiment [6], this compound returned an inhibition in vivo at 10 mg/kg of 35%.

With `C#CN1CCC(C(=O)NO)C(CS(=O)(=O)c2ccc(OCc3cc(C)nc4ccccc34)cc2)C1` (stereo not given), in experiment [1], the “Caco-2 Papp” value came out at 1.3 ×10⁻⁶ cm/s. Moreover, the concentration for half-maximal inhibition (IC50) in experiment [2] was determined as 1 nM; in experiment [5] it was 180 nM. In addition, the Ki in experiment [3] is 377 nM; in [4], greater than 3300 nM; in experiment [7] it was greater than 4900 nM; in experiment [8], greater than 2100 nM. The compound further displayed an inhibition in vivo at 10 mg/kg in [6] of 24%.

In the case of `Cc1cc(COc2ccc(S(=O)(=O)CC3(CC(=O)NO)CCC3)cc2)c2ccccc2n1`, the “Caco-2 Papp” value in [1] amounted to 4.9 ×10⁻⁶ cm/s. Further, the values for the 50% inhibitory concentration (IC50) in experiment [2] and in experiment [5] were less than 1 nM and 223 nM, respectively. The Ki in [3] was 753 nM; in experiment [4] it was 2570 nM; in [7] it was greater than 4900 nM; in experiment [8] it was greater than 2100 nM. This compound also had an inhibition in vivo at 5 mg/kg in [9] of 86%.

As for `Cc1cc(COc2ccc(S(=O)(=O)CC3(CC(=O)NO)CCCN(C)C3)cc2)c2ccccc2n1` (stereo not given), in experiment [1], the “Caco-2 Papp” value is 0.2 ×10⁻⁶ cm/s. The half-inhibitory concentration (IC50) came out at 3.6 nM in experiment [2] and 208 nM in experiment [5]. The inhibitory constant (Ki) in experiment [3] was 3870 nM; in experiment [4] it was greater than 3300 nM; in [7], greater than 4900 nM; in [8] it was greater than 2100 nM. The inhibition in vivo at 5 mg/kg in experiment [9] is 49%.

In the case of `Cc1cc(COc2ccc(S(=O)(=O)CC3CNCCC3C(=O)NO)cc2)c2ccccc2n1` (stereo not given), the concentration for half-maximal inhibition (IC50) in experiment [2] was 1 nM; in experiment [5], 250 nM. For the same compound, the inhibition constant Ki in experiment [3] was greater than 5000 nM; in [4], greater than 3300 nM; in experiment [7], greater than 4900 nM; in experiment [8], greater than 2100 nM. The “Caco-2 Papp” value in experiment [10] was determined as 0.1 ×10⁻⁶ cm/s.
